Common to all, as to type: functional
Assay [1] deals with Rattus norvegicus. The experiment in a line: Inhibition of histamine-induced gastric acid secretion in the rat following 80 mg/kg s.c. administration. The settings on record: Stomach, sc. The method, boiled down:
(§1)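 Compound was given subcutaneously at 1 mL/kg to 48-h-fasted rats in groups of 10; controls received saline. Pylorus ligation under ether followed 30 min later. Histamine 2.5 mg/kg sc was given at 15-min intervals for 3 h. Gastric juice was titrated with 0.02 N NaOH to pH 7.0 to give total acid output, expressed as % mean inhibition vs controls, with ANOVA.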

Assay [2] deals with Rattus norvegicus. Briefly: The compound was tested for its ability to inhibit histamine-induced gastric acid secretion in the rat at a dose of 70 mg/kg, sc. To be noted: Stomach, route subcutaneous. The method, boiled down:
as §1

Assay [3] deals with Rattus norvegicus. Briefly: The compound was tested for its ability to inhibit histamine-induced gastric acid secretion in the rat at a dose of 76 mg/kg, sc. The settings on record: Stomach, route subcutaneous. The method, boiled down:
as §1

In assay [4] the test system is Rattus norvegicus. Briefly: Determined as […] and at 150 mg/kg peroral dose. The settings on record: route oral. The method, boiled down: (§2)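 Rats fasted 48 h with water ad libitum, in groups of 10, were dosed orally by gavage at 1 mL/kg; controls received saline. After 30 min, under ether, the pylorus was ligated. Histamine 2.5 mg/kg sc was given right after surgery and every 15 min for 3 h. Gastric juice was titrated with 0.02 N NaOH to pH 7.0 ± 0.1 as mequiv H+/100 g. Mean % inhibition vs controls was tested by ANOVA.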

For assay [5], the system named is Rattus norvegicus. Briefly: Gastric juice volume when tested orally in rat ligated stomach preparation at 50 mg/kg peroral dose. To be noted: route oral. The method, boiled down:
(§3)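 Orally gavaged rats (1 mL/kg; saline controls; 48-h fast, groups of 10) had pylorus ligation under ether 30 min post-dose. They then received histamine 2.5 mg/kg sc every 15 min for 3 h. At sacrifice, stomach contents were aspirated and the gastric juice volume in mL was recorded. Results are given as mean ± SD.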

Assay [6] concerns Rattus norvegicus. The experiment in a line: % inhibition in total acid secretion when tested orally in rat ligated stomach preparation at 100 mg/kg peroral dose. The settings on record: route oral. The method, boiled down:
as §2

Assay [7] has as its system Rattus norvegicus. The experiment in a line: Gastric juice volume when tested orally in rat ligated stomach preparation at 100 mg/kg peroral dose. To be noted: route oral. The method, boiled down: as §3
The subject of assay [8] is Rattus norvegicus. The experiment in a line: Gastric juice volume when tested orally in rat ligated stomach preparation at 150 mg/kg peroral dose. The settings on record: route oral. The method, boiled down: as §3
Assay [9] has as its system Rattus norvegicus. Briefly: % inhibition in total acid secretion when tested orally in rat ligated stomach preparation at 200 mg/kg peroral dose. The settings on record: route oral. The method, boiled down:
as §2

The subject of assay [10] is Rattus norvegicus. The experiment in a line: Determined as […] and at 200 mg/kg peroral dose. The settings on record: route oral. The method, boiled down:
as §2

The subject of assay [11] is Rattus norvegicus. The experiment in a line: Gastric juice volume when tested orally in rat ligated stomach preparation at 200 mg/kg peroral dose. The settings on record: route oral. The method, boiled down: as §3
Assay [12] has as its system Rattus norvegicus. Briefly: Determined as […] and at 100 mg/kg peroral dose. The settings on record: route oral. The method, boiled down:
as §2

The subject of assay [13] is Rattus norvegicus. Briefly: Determined as […] and at 50 mg/kg peroral dose. The settings on record: route oral. The method, boiled down: as §2
Assay [14] has as its system Rattus norvegicus. The experiment in a line: The compound was tested for its ability to inhibit histamine-induced gastric acid secretion in the rat at a dose of 60 mg/kg, sc. The settings on record: Stomach, route subcutaneous. The method, boiled down: as §1
Assay [15] deals with Rattus norvegicus. Briefly: The compound was tested for its ability to inhibit histamine-induced gastric acid secretion in the rat at a dose of 66 mg/kg, sc. To be noted: Stomach, route subcutaneous. The method, boiled down:
as §1

Assay [16] has as its system Rattus norvegicus. Briefly: The compound was tested for its ability to inhibit histamine-induced gastric acid secretion in the rat at a dose of 90 mg/kg, sc. The settings on record: Stomach, route subcutaneous. The method, boiled down:
as §1

Assay [17] concerns Rattus norvegicus. The experiment in a line: % inhibition in total acid secretion when tested orally in rat ligated stomach preparation at 75 mg/kg peroral dose. The settings on record: route oral. The method, boiled down:
as §2

In assay [18] the test system is Rattus norvegicus. The experiment in a line: % inhibition in total acid secretion when tested orally in rat ligated stomach preparation at 150 mg/kg peroral dose. To be noted: route oral. The method, boiled down: as §2
Assay [19] concerns Rattus norvegicus. Briefly: Gastric juice volume when tested orally in rat ligated stomach preparation at 75 mg/kg peroral dose. The settings on record: route oral. The method, boiled down: as §3
In assay [20] the test system is Rattus norvegicus. The experiment in a line: Determined as […] and at 75 mg/kg peroral dose. To be noted: route oral. The method, boiled down:
as §2

Where “and” joins values, the source holds several entries; their conditions need not be identical. Identical values can stand only once.

For `COc1ccc(-c2oc3ccc(C(=O)O)cc3c(=O)c2OC)cc1`, in the assay with Rattus norvegicus [1], the inhibition in vivo (commonly the drop in the measured response relative to a control, in per cent) at 80 mg/kg was found to be 22%.
Consider `CS(=O)(=O)c1ccc(-c2cc(=O)c3cc(C(=O)O)ccc3o2)cc1`, for which the inhibition in vivo at 70 mg/kg in the assay with Rattus norvegicus [2] was 41%.
Turning to `CC(C)c1ccc(-c2oc3ccc(C(=O)O)cc3c(=O)c2O)cc1`, the inhibition in vivo at 80 mg/kg with Rattus norvegicus [1] amounted to 24%.
In the case of `O=C(O)c1ccc2oc(-c3ccccc3Br)c(O)c(=O)c2c1`, in the assay with Rattus norvegicus [1], the inhibition in vivo at 80 mg/kg was found to be 22%.
For `CCCCCCOc1ccc(-c2oc3ccc(C(=O)O)cc3c(=O)c2OC)cc1`, the inhibition in vivo at 76 mg/kg in the assay on Rattus norvegicus [3] is -12%.
On to `CCCCCCc1ccc(-c2cc(=O)c3cc(C(=O)O)ccc3o2)cc1`, for which, in the assay on Rattus norvegicus [1], the inhibition in vivo at 80 mg/kg worked out at 2%.
On the same count and under the same terms, for `Cc1ccc(-c2oc3ccc(C(=O)O)cc3c(=O)c2OC(C)C)cc1` the value was 8%.
Take `O=C(O)c1ccc2oc(-c3ccc(Cl)cc3)c(O)c(=O)c2c1`: in the assay with Rattus norvegicus [1], the inhibition in vivo at 80 mg/kg is -19%.
Same read-out and setting: for `COc1ccc(-c2oc3ccc(C(=O)O)cc3c(=O)c2O)cc1` the value was 24%.
Take `O=C(O)c1ccc(-c2oc3ccc(C(=O)O)cc3c(=O)c2O)cc1`: the inhibition in vivo at 80 mg/kg with Rattus norvegicus [1] turned out to be 23%.
Turning to `COc1ccc(-c2oc3ccc(C(=O)O)cc3c(=O)c2OC(C)C)cc1`, the “mequiv of HCl” value in the assay on Rattus norvegicus [4] was 0.161; with Rattus norvegicus [10], 0.101; with Rattus norvegicus [12], 0.226; in the assay on Rattus norvegicus [13] it was 0.238. Also, the inhibition in vivo at 80 mg/kg in the assay with Rattus norvegicus [1] came to 35%. Also, the Volume is 5.13 mL in the assay with Rattus norvegicus [5], 5.16 mL in the assay on Rattus norvegicus [7], 4.8 mL in the assay on Rattus norvegicus [8] and 3.68 mL with Rattus norvegicus [11]. In addition, the Inhibition (commonly the drop in the measured response relative to a control, in per cent) with Rattus norvegicus [6] was 4% and 9%; with Rattus norvegicus [9], 34% and 59%.
For the compound `COc1c(-c2ccc(Cl)cc2)oc2ccc(C(=O)O)cc2c1=O`, the inhibition in vivo at 80 mg/kg in the assay on Rattus norvegicus [1] was determined as 34%.
The same measure, in the same setting: for `COc1ccc(-c2cc(=O)c3cc(C(=O)O)ccc3o2)cc1` the value was 13%; for `Cc1ccc(-c2oc3ccc(C(=O)O)cc3c(=O)c2O)cc1`, -6%.
`CCOc1ccc(-c2oc3ccc(C(=O)O)cc3c(=O)c2OC(C)C)cc1`: the inhibition in vivo at 60 mg/kg in the assay on Rattus norvegicus [14] turned out to be 18%.
For the compound `Cc1ccccc1-c1oc2ccc(C(=O)O)cc2c(=O)c1O`, in the assay on Rattus norvegicus [1], the inhibition in vivo at 80 mg/kg was determined as 15%.
Still for that read-out and setting: for `O=C(O)c1ccc2oc(-c3ccc(F)cc3)cc(=O)c2c1` the value was 21%; for `CC(C)Oc1c(-c2ccc(C(C)C)cc2)oc2ccc(C(=O)O)cc2c1=O`, 20%.
Consider `COc1c(-c2ccc(F)cc2)oc2ccc(C(=O)O)cc2c1=O`, for which the inhibition in vivo at 70 mg/kg with Rattus norvegicus [2] came out at 4%.
For the compound `COc1c(-c2ccc(C)cc2)oc2ccc(C(=O)O)cc2c1=O`, the inhibition in vivo at 80 mg/kg in the assay on Rattus norvegicus [1] is 4%.
With `COc1cccc(-c2oc3ccc(C(=O)O)cc3c(=O)c2OC(C)C)c1`, the inhibition in vivo at 66 mg/kg in the assay on Rattus norvegicus [15] was 12%.
Regarding `CC(C)c1ccc(-c2cc(=O)c3cc(C(=O)O)ccc3o2)cc1`, in the assay with Rattus norvegicus [1], the inhibition in vivo at 80 mg/kg stood at 19%.
Same read-out and setting: for `CCCCCCOc1ccc(-c2oc3ccc(C(=O)O)cc3c(=O)c2O)cc1` the value was -11%.
On to `COc1cc(-c2oc3ccc(C(=O)O)cc3c(=O)c2O)cc(OC)c1OC`, for which the inhibition in vivo at 80 mg/kg with Rattus norvegicus [1] was found to be 24%.
Take `COc1c(-c2ccc(C(C)C)cc2)oc2ccc(C(=O)O)cc2c1=O`: in the assay on Rattus norvegicus [1], the inhibition in vivo at 80 mg/kg came to 18%.
Turning to `C/N=C(\S)NCCCCc1c[nH]cn1` [BURIMAMIDE], the inhibition in vivo at 90 mg/kg in the assay on Rattus norvegicus [16] came out at 49%.
In the case of `CNC(=S)NCCSCc1[nH]cnc1C` [METIAMIDE], the entries for the “mequiv of HCl” value with Rattus norvegicus [4] and in the assay with Rattus norvegicus [20] were 0.064 and 0.148, respectively. Also, the inhibition in vivo at 75 mg/kg in the assay on Rattus norvegicus [17] is 46%. Also, the Volume with Rattus norvegicus [8] turned out to be 1.7 mL; with Rattus norvegicus [19], 2.99 mL. For the same compound, in the assay on Rattus norvegicus [18], the inhibition in vivo at 150 mg/kg was determined as 76%.

Source of the values: ChEMBL document CHEMBL1121415, “Inhibition of histamine-induced gastric secretion by flavone-6-carboxylic acids” (1980).
